In ChEMBL document CHEMBL4706571, “Structure-activity relationship study of tryptophan-based butyrylcholinesterase inhibitors” (Eur J Med Chem, 2020):
The source made the active and inactive calls.

Experiments:
[1] = molecular target: Acetylcholinesterase (Homo sapiens, UniProt P22303); assay: Inhibition of human AChE using acetylthiocholine iodide as substrate measured for 5 mins by Ellman's method
Outline: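 Human AChE at about 50 pM was preincubated for 5 min at 20 °C with compound (DMSO stock) and Ellman's reagent in 0.1 M phosphate buffer, pH 8.0, with 1% final DMSO. Acetylthiocholine iodide was then added and A412 followed for 1 min. Residual activity = (vi − b)/(vo − b), with b a blank lacking enzyme. IC50 used at least seven concentrations.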

[2] = molecular target: Cholinesterase (Homo sapiens, UniProt P06276); assay: Inhibition of human BChE using butyrylthiocholineiodide as substrate measured for 5 mins by Ellman's method
Outline: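 Human BChE at about 1 nM was preincubated for 5 min at 20 °C with compound and Ellman's reagent in 0.1 M phosphate buffer, pH 8.0, with 1% final DMSO. The reaction was started with butyrylthiocholine iodide and A412 read for 1 min from initial rates. Activity was corrected by an enzyme-free buffer blank. IC50 was fitted from at least seven concentrations.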

[3] = test system: Mus musculus; assay: Cognitive enhancing effect in intraperitoneally dosed C57BL/6J mouse model of scopolamine-induced memory impairment assessed as enhancement of short-term memory retrieval by measuring latency time to find former escape box location in acquisition phase measured on day 5 by Barnes maze test; assay type: functional, organism-based
Outline: (§1)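 C57BL/6J mice, Barnes maze: scopolamine 1 mg/kg s.c. 30 min before first daily trial; compound in 1% Tween 80 i.p. 60 min before, daily during 4-day acquisition (four trials/day, 15-min intervals). Drug-off probe day 5 (short-term) and day 12 (long-term): escape box removed, 90 s exploration, latency to former box location and primary errors recorded. n = 7–9; one-way ANOVA, Dunnett's.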

[4] = test system: Mus musculus; assay: Anti-amnesic activity in CD-1 mouse model of scopolamine-induced memory impairment assessed as step-through latency time to enter dark compartment in retention trail on day 2 at 10 to 30 mg/kg, ip administered 60 mins before trail by passive avoidance test; assay type: functional, organism-based; details: dose 10-30 mg/kg
Outline: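 CD-1 mice, passive avoidance: scopolamine 1 mg/kg s.c. in 0.9% saline 30 min before trial; test article suspended in 1% Tween 80, i.p. 60 min before trial (controls 1% Tween 80 i.p.). Acquisition trial: 30 s in lit compartment, gate opened, step-through latency to dark chamber recorded; retention trial 24 h later. n = 8–9.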

[5] = test system: Mus musculus; assay: Cognitive enhancing effect in C57BL/6J mouse model of scopolamine-induced memory impairment model assessed as escape latency time at 10 to 30 mg/kg, ip administered for 7 days and 60 mins before trail by Morris water maze test relative to control; assay type: functional, organism-based; details: dose 10-30 mg/kg, time 7.0 day
[6] = test system: Mus musculus; assay: Cognitive enhancing effect in intraperitoneally dosed C57BL/6J mouse model of scopolamine-induced memory impairment assessed as enhancement of learning abilities and working memory by measuring escape latency time to reach target in acquisition phase measured on day 5 by Barnes maze test; assay type: functional, organism-based; outline: as §1
[7] = Neurotoxicity in mouse assessed as effect in locomotor activity at 30 mg/kg, ip measured up to 60 mins by rotarod test; assay type: toxicity, organism-based; details: in vivo, 1 h
Outline: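 Mice trained 3 consecutive days on rotarod (2 cm rod, 18 rpm); 24 h later dosed i.p. with 30 mg/kg in 1% Tween 80 or vehicle, tested after 60 min at 6, 18 and 24 rpm. Motor impairment defined as failure to stay on for 60 s; expressed as mean time on rod.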

[8] = test system: Mus musculus; assay: Cognitive enhancing effect in intraperitoneally dosed C57BL/6J mouse model of scopolamine-induced memory impairment assessed as enhancement of long-term memory retrieval by measuring latency time to find former escape box location in acquisition phase measured on day 12 by Barnes maze test; assay type: functional, organism-based; outline: as §1

Chain of Acetylcholinesterase (P22303 whole entry): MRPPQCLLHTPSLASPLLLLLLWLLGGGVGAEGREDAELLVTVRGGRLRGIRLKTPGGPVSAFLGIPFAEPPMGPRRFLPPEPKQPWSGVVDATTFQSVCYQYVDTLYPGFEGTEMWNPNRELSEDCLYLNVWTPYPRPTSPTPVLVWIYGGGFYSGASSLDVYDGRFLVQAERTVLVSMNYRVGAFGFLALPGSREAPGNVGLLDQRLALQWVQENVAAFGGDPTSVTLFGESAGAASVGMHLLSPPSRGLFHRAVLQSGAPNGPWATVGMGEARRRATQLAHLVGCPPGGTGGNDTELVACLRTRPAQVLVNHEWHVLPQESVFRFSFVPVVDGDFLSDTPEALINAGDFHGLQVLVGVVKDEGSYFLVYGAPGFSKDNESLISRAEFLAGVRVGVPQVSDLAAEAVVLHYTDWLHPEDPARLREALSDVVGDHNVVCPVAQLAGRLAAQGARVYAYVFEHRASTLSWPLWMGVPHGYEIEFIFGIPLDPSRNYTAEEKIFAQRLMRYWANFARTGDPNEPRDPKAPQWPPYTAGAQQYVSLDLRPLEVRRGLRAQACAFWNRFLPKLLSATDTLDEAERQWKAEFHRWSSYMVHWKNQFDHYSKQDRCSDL
Chain of Cholinesterase (P06276 whole entry): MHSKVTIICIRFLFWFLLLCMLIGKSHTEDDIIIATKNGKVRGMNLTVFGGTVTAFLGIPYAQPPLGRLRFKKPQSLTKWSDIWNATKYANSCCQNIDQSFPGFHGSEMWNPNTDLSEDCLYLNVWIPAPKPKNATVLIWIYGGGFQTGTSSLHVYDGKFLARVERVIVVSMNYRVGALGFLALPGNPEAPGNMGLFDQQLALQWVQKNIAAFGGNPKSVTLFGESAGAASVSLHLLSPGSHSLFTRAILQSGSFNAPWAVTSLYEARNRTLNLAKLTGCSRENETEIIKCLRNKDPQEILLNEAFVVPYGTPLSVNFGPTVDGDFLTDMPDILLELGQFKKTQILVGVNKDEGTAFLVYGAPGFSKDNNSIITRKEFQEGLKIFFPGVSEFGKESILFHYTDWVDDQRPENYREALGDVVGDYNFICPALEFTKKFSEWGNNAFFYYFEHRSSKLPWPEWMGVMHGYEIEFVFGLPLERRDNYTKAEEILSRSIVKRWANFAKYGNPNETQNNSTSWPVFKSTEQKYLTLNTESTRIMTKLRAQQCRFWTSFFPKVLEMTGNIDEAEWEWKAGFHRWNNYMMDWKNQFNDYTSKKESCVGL

SMILES	IC50 [2] [nM]	also measured
CCCCN[C@@H](Cc1c[nH]c2ccccc12)C(=O)NCCC1CCN(Cc2ccccc2)CC1	2	IC50 [1]: 25400 nM
CCCCN[C@@H](Cc1c[nH]c2ccccc12)C(=O)NCCC1CCN(c2ccccc2)CC1	5.6	–
CCCCN[C@@H](Cc1ccccc1)C(=O)NCCC1CCCCCC1	609	–
CCCCN[C@@H](Cc1c[nH]c2ccccc12)C(=O)NCCC1CCCN(Cc2ccccc2)C1 (mixture of isomers)	9	–
CCCCN[C@@H](Cc1c[nH]c2ccccc12)C(=O)NCCC1CCCN(Cc2ccccc2)CC1 (mixture of isomers)	2.8	IC50 [1]: 16000 nM
CCCCN[C@@H](Cc1c[nH]c2ccccc12)C(=O)NCCC1CCCC(c2ccccc2)C1 (mixture of isomers)	6.6	–
CCCCN(CCCC)[C@@H](Cc1c[nH]c2ccccc12)C(=O)N1CCC(Cc2ccccc2)CC1	76	–
CCCCN[C@@H](Cc1c[nH]c2ccccc12)C(=O)NCCC1CCCCCC1	22	Activity [3]: inactive; Activity [4]: inactive; Activity [5]: inactive; Activity [6]: inactive; Activity [7]: Non-Toxic; Activity [8]: Active
CCCCN[C@@H](Cc1c[nH]c2ccccc12)C(=O)NCCC1CCN(CCc2ccccc2)CC1	3.8	–
CCCCN[C@@H](Cc1c[nH]c2ccccc12)C(=O)NCCC1CCCN(Cc2c(F)c(F)cc(F)c2F)CC1 (mixture of isomers)	5.9	–
CCCCN[C@@H](Cc1c[nH]c2ccccc12)C(=O)NCCC1CCCN(Cc2ccc(OC)cc2)CC1 (mixture of isomers)	100	–
CCCCN[C@@H](Cc1c[nH]c2ccccc12)C(=O)NCCC1CCN(CC2CCN(C)CC2)CC1	6600	IC50 [1]: 29700 nM
CCCCN[C@@H](CC(C)C)C(=O)NCCC1CCCCCC1	36300	–
CCCCN[C@@H](Cc1c[nH]c2ccccc12)C(=O)N1CCCC1c1ccccc1 (stereo partly drawn)	990	–
